Measurements from different studies.
Lines come from different studies, so protocols differ.
Target: Carbonic anhydrase 1 (CA1, Homo sapiens, UniProt P00915)
Read-out: enzyme activity
Action: inhibitor

| SMILES | test | Ki [µM] |
| --- | --- | --- |
| COc1ccnc(C[S+]([O-])c2nc3ccc(OC(F)F)cc3[nH]2)c1OC (centres unmarked) | – | 7.16 |
| O=C(O)c1cccc(=O)o1 | stopped-flow | > 100 |
| CC1CCC(CC(=O)Nc2nnc(S(N)(=O)=O)s2)CC1 (centres unmarked) | stopped-flow | 0.0692 |
| CN(C/C=C/C#CC(C)(C)C)Cc1cccc2ccccc12 | – | 20.6 |
| CCOC(=O)c1ccc(=O)oc1 | stopped-flow | > 100 |
| Cc1cncc(CN2CCC(=C3c4ccc(Cl)cc4CCc4cccnc43)CC2)c1 | absorbance | 9.95 |
| O=C(OC1CCCCC1)c1ccc(=O)oc1 | stopped-flow | > 100 |
| NS(=O)(=O)c1cnc(NC(=O)CCc2ccccc2)s1 | stopped-flow | 2.43 |
| Nc1nc2c(ncn2COCCO)c(=O)[nH]1 | – | 7.31 |
| CC1CCCC(C(=O)Nc2nnc(S(N)(=O)=O)s2)C1 (centres unmarked) | stopped-flow | 0.0827 |
| O=C(Oc1ccc(Cl)cc1)c1ccc(=O)oc1 | stopped-flow | > 100 |
| COc1cc(C)c(/C=C/C(C)=C/C=C/C(C)=C/C(=O)O)c(C)c1C | – | 7.68 |
| N#CSCCCCOc1ccc2c(-c3ccccc3)cc(=O)oc2c1 | stopped-flow | > 100 |
| CC1(C(=O)Nc2nnc(S(N)(=O)=O)s2)CCC1 | stopped-flow | 0.334 |
| Cc1c(Cl)c(=O)oc2cc(OCCCCSC#N)ccc12 | stopped-flow | > 100 |
| Cc1ccccc1CC(=O)Nc1nnc(S(N)(=O)=O)s1 | stopped-flow | 0.0518 |
| O=C(OCc1cn(-c2ccc([N+](=O)[O-])cc2)nn1)c1ccc(=O)oc1 | stopped-flow | > 100 |
| NS(=O)(=O)c1nnc(NC(=O)CN2CC3CCC2CC3)s1 | stopped-flow | 0.144 |
| O=C(Oc1ccccc1)c1ccc(=O)oc1 | stopped-flow | > 100 |
| OC(Cn1cncn1)(Cn1cncn1)c1ccc(F)cc1F | – | 7.56 |
